Data set [1] has as its system Zika virus. Kind of data set: Antiviral activity against ZIKV infected in human Huh7.5.1 cells assessed as inhibition of viral replication measured after 3 days qRT-PCR analysis. The format is functional, organism-based. Particulars: Huh-7.5.1, 72 h. The method in brief:
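Huh7.5.1 cells were infected with DENV II or ZIKV at MOI 0.1 and treated with compound. Viral RNA was quantified by qRT-PCR after 3 days. EC50 is 50% reduction of RNA level.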

The nature of data set [2]: Selectivity index, ratio of CC50 for HEK293T cells to EC50 for HIV pseudotyped virions infected in HEK293T cells. Format: toxicity, cell-based. Particulars: human, read-out: Ratio CC50/EC50. The method in brief:
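HIV pseudovirus made from VSVG plus env-deficient pNL4-3.luc.R-E- in HEK293T cells and diluted to 0.2 ng p24/ml. Target HEK293T cells were given compound 15 min before infection and lysed 48 h post-infection. CC50 by 48 h WST-1 viability (OD450/OD630).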

Data set [3] has as its system Hepatitis C virus. Kind of data set: Antiviral activity against EGFP-fused HCV JFH-1 harboring K78E/E2-G451R/NS3-M260K/NS5A-T462I mutation infected in human Huh7.5.1 cells assessed as combination index after 2 days in presence of telaprevir by qRT-PCR analysis. Format: functional, Hepacivirus hominis. The method in brief:
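In HCVcc-infected Huh7.5.1 cells (1×10^4/well, overnight, 37 °C), compound was given at various concentrations alone or with the named approved antiviral. After 2 days HCV RNA was quantified by qRT-PCR to derive the combination index.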

Data set [4] concerns Hepatitis C virus. The data set can be described thus: Antiviral activity against EGFP-fused HCV JFH-1 harboring K78E/E2-G451R/NS3-M260K/NS5A-T462I mutation infected in human Huh7.5.1 cells assessed as reduction in viral RNA level after 2 days in presence of IFNalpha by qRT-PCR analysis. Format: functional, organism-based. Particulars: Hepacivirus hominis. The method in brief:
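Huh7.5.1 cells at 1×10^4/well, grown overnight at 37 °C. HCVcc was mixed with serially diluted compound (top 30 or 6 μM), given alone or with the named drug, and added to the cells. Viral RNA was read by qRT-PCR after 2 days. EC50 is the concentration giving 50% RNA reduction.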
For orientation: Quantitative PCR measures a nucleic acid by following its amplification.

The subject of data set [5] is Respiratory syncytial virus. Kind of data set: Antiviral activity against RSV infected in African green monkey Vero cells assessed as inhibition of viral replication measured after 5 to 7 days by plaque formation assay. Format: functional, organism-based. Particulars: human respiratory syncytial virus. The method in brief: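 Vero cells at 2×10^4/well were cultured 18 h, then infected with RSV at 2000 TCID50/ml. Compound (0.01–20 µM) was added immediately. Viral amount was measured by plaque formation assay.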

Data set [6] concerns Middle East respiratory syndrome-related coronavirus. Kind of data set: Antiviral activity against MERS-CoV infected in human Caco2 cells assessed as inhibition of viral replication measured at 18 hrs post-infection by plaque formation assay. Particulars: Caco-2, 18 h. Format: functional, organism-based.
Data set [7] has as its target T1, Membrane protein MLC1 (Homo sapiens) (UniProt Q15049).
T1 sequence (whole entry): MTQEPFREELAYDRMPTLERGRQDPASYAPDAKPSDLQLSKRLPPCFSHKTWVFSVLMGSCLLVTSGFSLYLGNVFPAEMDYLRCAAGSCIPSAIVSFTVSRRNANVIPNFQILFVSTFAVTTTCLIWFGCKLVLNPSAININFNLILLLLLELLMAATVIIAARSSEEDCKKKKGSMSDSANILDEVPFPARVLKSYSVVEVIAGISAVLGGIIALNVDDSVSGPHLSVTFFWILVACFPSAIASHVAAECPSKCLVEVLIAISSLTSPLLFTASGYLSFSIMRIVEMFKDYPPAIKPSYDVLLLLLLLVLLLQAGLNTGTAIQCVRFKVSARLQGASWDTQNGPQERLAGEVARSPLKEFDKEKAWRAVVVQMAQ
The data set can be described thus: Binding affinity to MLC1 in human Huh7.5.1 cell lysate infected with HCV at 0.1 to 10 uM incubated for 1 hr followed by 10000 mJ/cm2 UV irradiation for 10 mins and subsequent addition of biotin-N3 measured after 1 hr by ABPP Gel-based by LC/MS/MS analysis. Format: subcellular.

Data set [8] is described as follows: Selectivity index, ratio of CC50 for human Huh7.5.1 cells to EC50 for ZIKV infected in human Huh7.5.1 cells. Format: toxicity, cell-based. Particulars: read-out: Ratio CC50/EC50. The method in brief: (§1)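 SI from two assays. Antiviral: Huh7.5.1 cells infected with DENV II or ZIKV at MOI 0.1; viral RNA measured by qRT-PCR after 3 days; EC50 taken at 50% RNA reduction. Cytotoxicity: cells seeded at 1×10^4/well, given serially diluted compound for 48 h, then WST-1 absorbance (OD450/OD630) read for CC50.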

Data set [9] concerns Hepatitis C virus. The data set can be described thus: Antiviral activity against HCV infected in human Huh7.5.1 cells assessed as decrease in viral infection. The format is functional, organism-based, Hepacivirus hominis. Particulars: Huh-7.5.1.
Data set [10] is described as follows: Selectivity index, ratio of CC50 for human RD cells to EC50 for EV71(FY)-Luc infected in human RD cells. The format is toxicity, cell-based. Particulars: read-out: Ratio CC50/EC50. The method in brief: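 RD cells seeded at 1×10^4/well and cultured overnight, then infected with EV71(FY)-Luc at MOI 1 and treated with compound straight away. EC50 is the 50% drop in luminescence or RNA. CC50 comes from a 48 h serial-dilution exposure at 1×10^4 cells/well, read by WST-1 (OD450/OD630).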

Data set [11] in a line: Selectivity index, ratio of CC50 for human Huh7.5.1 cells to EC50 for DENV infected in human Huh7.5.1 cells. The format is toxicity, cell-based. Particulars: read-out: Ratio CC50/EC50. The method in brief:
as §1

The target of data set [12] is Inosine-5'-monophosphate dehydrogenase 2 (Homo sapiens) (UniProt P12268). Kind of data set: Binding affinity to IMPDH2 (unknown origin).
Data set [13] concerns Human immunodeficiency virus. Kind of data set: Antiviral activity against HIV pseudotyped virions infected in human HEK293T cells cotransfected with envelope deficient pNL4-3.luc.R-E- plasmid and VSVG plasmid assessed as inhibition of HIV replication preincubated for 15 mins followed by viral infection and measured at 48 hrs post-infection by luciferase based luminescence method. Particulars: Human immunodeficiency virus 1, HEK-293T. The format is functional, organism-based. The method in brief: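 VSV-G-pseudotyped HIV (pNL4-3.luc.R-E-) was made in HEK293T by calcium phosphate transfection, collected at 48 h and diluted to 0.2 ng p24/ml. HEK293T cells in 24-well plates got compound 15 min before 0.5 mL pseudovirus. Cells were lysed 48 h post-infection for luciferase.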

Data set [14] has as its system Huh7.5.1. Kind of data set: Cytotoxicity against human Huh7.5.1 cells infected with DENV assessed as decrease in cell viability after 48 hrs by WST1 assay. The format is cell-based. Particulars: Huh-7.5.1, 48 h. The method in brief: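 Cells at 1×10^4/well, cultured overnight at 37 °C, were incubated 48 h with serially diluted compound. Viability was read by WST-1 absorbance (OD450/OD630).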
(Tetrazolium assays rely on reduction of a dye to a coloured formazan, in cell work by metabolically active cells.)

Data set [15] in a line: Selectivity index, ratio of CC50 for human Caco2 cells to EC50 for MERS-CoV infected in human Caco2 cells. Format: toxicity, cell-based. Particulars: read-out: Ratio CC50/EC50.
The nature of data set [16]: Cytotoxicity against human Huh7.5.1 cells infected with ZIKV assessed as decrease in cell viability after 48 hrs by WST1 assay. The format is cell-based. The method in brief: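 Cells seeded at 1 × 10^4 per well and cultured overnight at 37 °C, then incubated 48 h with serially diluted compounds. Viability read with WST-1 reagent as absorbance at OD450/OD630.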

SMILES strings stand for the structures. Calls of active or inactive are those of the source. The rule behind the calls is not given here.

As usually defined, the EC50 is the concentration at which the effect is half-maximal. Usually CC50 stands for the concentration that lowers cell viability or growth by half.

Chain of Inosine-5'-monophosphate dehydrogenase 2 (Homo sapiens) (P12268 2-514 limits assumed): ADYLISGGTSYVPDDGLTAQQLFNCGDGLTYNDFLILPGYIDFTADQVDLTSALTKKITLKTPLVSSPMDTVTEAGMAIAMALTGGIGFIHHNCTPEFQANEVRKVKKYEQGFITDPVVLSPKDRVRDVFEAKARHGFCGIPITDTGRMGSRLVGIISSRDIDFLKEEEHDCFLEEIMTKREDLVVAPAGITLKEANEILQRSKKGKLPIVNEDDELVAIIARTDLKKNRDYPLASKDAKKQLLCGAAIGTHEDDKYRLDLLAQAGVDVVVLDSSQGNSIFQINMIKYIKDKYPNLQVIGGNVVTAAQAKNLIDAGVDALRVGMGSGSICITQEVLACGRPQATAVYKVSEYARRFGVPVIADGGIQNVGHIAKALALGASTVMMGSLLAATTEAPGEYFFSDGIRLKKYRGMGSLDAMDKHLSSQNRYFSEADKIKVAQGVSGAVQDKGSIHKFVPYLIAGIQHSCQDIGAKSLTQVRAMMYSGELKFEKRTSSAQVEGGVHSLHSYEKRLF

Consider `CCN(CC)c1ccc(Oc2ccc(-c3[nH]c4cccc(F)c4c(=O)c3C)cc2F)cc1`, for which the EC50 in data set [1] is 20 nM; in [5] it was 60 nM; in data set [6], 333 nM; in data set [9], 15 nM; in data set [13], 13 nM; in data set [14], > 2500 nM. The selectivity ratio in data set [2] is > 96; in [8], > 125; in [10] it was > 625; in data set [11] it was > 357; in [15] it was > 7.5. Also, in data set [3], the CI result is “>=10 - 50”. Further, the Activity entry in data set [4] is “Dose-dependent effect”. Moreover, the result in data set [7] was Active. Further, the outcome in data set [12] was inactive. Besides, the CC50 at 48 h in data set [16] is > 2500 nM.
